IC50, Rf and Activity data for 18 molecules are collected here from ChEMBL document CHEMBL3259600, “Synthesis and biological evaluation of some new pyrazoline substituted benzenesulfonylurea/thiourea derivatives as anti-hyperglycaemic agents and aldose reductase inhibitors” (Eur J Med Chem, 2014).

The target in data set [1] is Aldo-keto reductase family 1 member B1 (Rattus norvegicus, UniProt P07943). Briefly: Inhibition of aldose reductase in rat lens by spectrophotometer analysis. An outline of the steps:
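Crude enzyme from rat lens homogenized in 9 volumes 100 mM potassium phosphate pH 6.2, spun 15,000 × g for 30 min at 4 °C, supernatant used. Assay in 50 mM potassium phosphate pH 6.2 with 0.4 M lithium sulphate, 5 mM β-mercaptoethanol, 10 mM DL-glyceraldehyde, 0.1 mM NADPH, at 37 °C. DMSO-dissolved compound preincubated 5 min, reaction started with NADPH, read spectrophotometrically, triplicate. IC50 by non-linear regression of % inhibition vs log concentration.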

Data set [2] can be described thus: Retardation factor of the compound using chloroform-acetone at ratio of 9:1 as solvent system by thin layer chromatography. The class given is physicochemical.
The subject of another data set is Rattus norvegicus. Briefly: Antihyperglycemic activity in glucose-fed hyperglycaemic Wistar albino rat assessed as inhibition of postprandial hyperglycemia at 0.05 mM/kg, po administered via gavage 30 mins prior to glucose challenge measured 60 mins after glucose load. The class given is functional. Details: scale not given: the % may be the effect or the level left; call rule not given here. In outline:
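Rats fasted at least 16 h with water available, groups of six. Vehicle 1% w/v CMC in distilled water, 10 ml/kg, given orally. Glucose load 3 g/kg 30 min after treatment. Retro-orbital blood sampled just before and 60 min after the load. Glucose tolerance by AUC, percent activity from AUC against vehicle group, Dunnett's test.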

Data set [3] can be described thus: Retardation factor of the compound using toulene-ethyl acetate-formic acid at ratio of 5:4:1 as solvent system by thin layer chromatography. The class given is physicochemical.
Data set [4] can be described thus: Retardation factor of the compound using chloroform-acetone at ratio of 8:2 as solvent system by thin layer chromatography. In kind it is physicochemical.

SMILES strings stand for the structures.

Broadly, the IC50 is the concentration that inhibits the measured activity by half. Take `Cc1ccc(C2CC(c3ccc(N(C)C)cc3)=NN2c2ccc(S(=O)(=O)NC(=S)NCc3ccccc3)cc2)cc1` (centres undefined): the IC50 in data set [1] (read-out: IC50) was 69.9 nM. Also, the Rf in data set [2] was 0.9. Also, in the data set with Rattus norvegicus, the Activity is given as 21.7%.

For `CN(C)c1ccc(C2=NN(c3ccc(S(=O)(=O)NC(=O)NCc4ccccc4)cc3)C(c3ccccc3)C2)cc1` (centres undefined), the Rf in data set [3] turned out to be 0.85. Further, in data set [1], the IC50 entry was “Not Active”. In addition, the Activity in the data set on Rattus norvegicus was found to be 15.5%.

Regarding `CN(C)c1ccc(C2=NN(c3ccc(S(=O)(=O)NC(=O)NCc4ccccc4)cc3)C(c3ccc(Cl)cc3)C2)cc1` (centres undefined), in data set [3], the Rf turned out to be 0.78. Moreover, in the data set on Rattus norvegicus, the Activity was determined as 6.7%.

For `COc1ccc(C2CC(c3ccc(N(C)C)cc3)=NN2c2ccc(S(=O)(=O)NC(=O)NCc3ccccc3)cc2)cc1` (centres undefined), the Rf in data set [3] worked out at 0.7. Moreover, in data set [1], the IC50 entry is recorded as “Not Active”. The Activity in the data set on Rattus norvegicus is 17.5%.

As to `Cc1ccc(C2CC(c3ccc(N(C)C)cc3)=NN2c2ccc(S(=O)(=O)NC(=O)NCc3ccccc3)cc2)cc1` (centres undefined), the Rf in data set [4] stood at 0.88. Moreover, in the data set with Rattus norvegicus, the Activity worked out at 12%.

`CN(C)c1ccc(C2=NN(c3ccc(S(=O)(=O)NC(=O)NCc4ccccc4)cc3)C(c3ccccc3Cl)C2)cc1` (centres undefined): in data set [3], the Rf turned out to be 0.79. Also, the IC50 result in data set [1] is given as “Not Active”. Moreover, the Activity with Rattus norvegicus is 4.7%.

Consider `COc1ccc(C2CC(c3ccc(N(C)C)cc3)=NN2c2ccc(S(=O)(=O)NC(=O)NCc3ccccc3)cc2)cc1OC` (centres undefined), for which the Rf in data set [3] turned out to be 0.56. Besides, the Activity with Rattus norvegicus came out at 18%.

As for `COc1cc(C2CC(c3ccc(N(C)C)cc3)=NN2c2ccc(S(=O)(=O)NC(=O)NCc3ccccc3)cc2)cc(OC)c1OC` (centres undefined), the Rf in data set [2] came to 0.83. Also, in the data set on Rattus norvegicus, the Activity is recorded as 29.3%.

On to `CN(C)c1ccc(C2=NN(c3ccc(S(=O)(=O)NC(=S)NCc4ccccc4)cc3)C(c3ccccc3)C2)cc1` (centres undefined), for which the Rf in data set [3] came out at 0.88. Moreover, in data set [1] (read-out: IC50), the half-inhibitory concentration (IC50) turned out to be 90.1 nM. Besides, in the data set with Rattus norvegicus, the Activity amounted to 24.2%.

Turning to `CN(C)c1ccc(C2=NN(c3ccc(S(=O)(=O)NC(=S)NCc4ccccc4)cc3)C(c3ccc(Cl)cc3)C2)cc1` (centres undefined), the Rf in data set [3] was determined as 0.87. Moreover, in the data set with Rattus norvegicus, the Activity amounted to 4.2%.

On to `COc1ccc(C2CC(c3ccc(N(C)C)cc3)=NN2c2ccc(S(=O)(=O)NC(=S)NCc3ccccc3)cc2)cc1` (centres undefined), for which the Rf in data set [3] was 0.65. Besides, the Activity with Rattus norvegicus amounted to 11.7%.

Regarding `CN(C)c1ccc(C2=NN(c3ccc(S(=O)(=O)NC(=S)NCc4ccccc4)cc3)C(c3ccccc3Cl)C2)cc1` (centres undefined), in data set [3], the Rf was 0.75. Besides, the IC50 in data set [1] (read-out: IC50) stood at 85 nM. Besides, the Activity in the data set on Rattus norvegicus is reported as 15.3%.

Turning to `COc1cc(C2CC(c3ccc(N(C)C)cc3)=NN2c2ccc(S(=O)(=O)NC(=S)NCc3ccccc3)cc2)cc(OC)c1OC` (centres undefined), in data set [3], the Rf is 0.92. Also, the Activity with Rattus norvegicus was found to be 28.6%.

As to `CCCCNC(=S)NS(=O)(=O)c1ccc(N2N=C(c3ccc(N(C)C)cc3)CC2c2ccccc2)cc1` (centres undefined), the Rf in data set [3] amounted to 0.88. Moreover, in data set [1] (read-out: IC50), the IC50 was 43 nM. Besides, the Activity in the data set on Rattus norvegicus stood at 10.5%.

`CCCCNC(=S)NS(=O)(=O)c1ccc(N2N=C(c3ccc(N(C)C)cc3)CC2c2ccc(Cl)cc2)cc1` (centres undefined): the Rf in data set [3] was found to be 0.66. In addition, the IC50 in data set [1] (read-out: IC50) was found to be 17.5 nM. Further, the Activity in the data set on Rattus norvegicus is listed as 18.9%.

For `CCCCNC(=S)NS(=O)(=O)c1ccc(N2N=C(c3ccc(N(C)C)cc3)CC2c2ccc(OC)cc2)cc1` (centres undefined), in data set [3], the Rf worked out at 0.9. Further, the Activity in the data set on Rattus norvegicus is 17.2%.

For the molecule `CN(C)c1ccc(C2=NN(c3ccc(S(=O)(=O)NC(=S)NC4CCCCC4)cc3)C(c3ccccc3)C2)cc1` (centres undefined), the Rf in data set [3] is recorded as 0.97. For the same molecule, in data set [1] (read-out: IC50), the IC50 was 17.8 nM. Besides, the Activity with Rattus norvegicus is on record as 2.7%.

Consider `Cc1ccc(S(=O)(=O)NC(=O)NN2CC3CCCC3C2)cc1` (centres undefined) [GLICLAZIDE], for which the Activity in the data set with Rattus norvegicus was 25.4%.
